The results in this text go back to PubChem BioAssay.

Activity calls are given as the source filed them.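 Rule for the calls, unless noted: active = viability at or below 30% in both replicate assays; inconclusive = viability at or below 30% in just one of the two assays; inactive = the rest.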

Assay [1] in a line: reducers of endogenous Her2 protein level, primary screen, SKBR3 breast tumor cells, AlphaScreen, ATP viability (AID 461;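 active = Her2 level under about 52% in both replicate screens, with viability over 70% of control, limit read from the data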;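 for Her2 level: lower value means less Her2 protein in the cells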;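 for viability: percent of carrier control wells set as 100% viability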). The note with it: 18-24 h, measured here: SKBR3 viability, ATP luminescence, at 10 µM.
For assay [2], the target named is Receptor tyrosine-protein kinase erbB-2 (Homo sapiens) (UniProt P04626). The assay is described as above. The conditions noted are these: 18-24 h, at 10 µM, stronger effect = lower value.
Sequence of Receptor tyrosine-protein kinase erbB-2 (Homo sapiens) (P04626 whole entry, looked up): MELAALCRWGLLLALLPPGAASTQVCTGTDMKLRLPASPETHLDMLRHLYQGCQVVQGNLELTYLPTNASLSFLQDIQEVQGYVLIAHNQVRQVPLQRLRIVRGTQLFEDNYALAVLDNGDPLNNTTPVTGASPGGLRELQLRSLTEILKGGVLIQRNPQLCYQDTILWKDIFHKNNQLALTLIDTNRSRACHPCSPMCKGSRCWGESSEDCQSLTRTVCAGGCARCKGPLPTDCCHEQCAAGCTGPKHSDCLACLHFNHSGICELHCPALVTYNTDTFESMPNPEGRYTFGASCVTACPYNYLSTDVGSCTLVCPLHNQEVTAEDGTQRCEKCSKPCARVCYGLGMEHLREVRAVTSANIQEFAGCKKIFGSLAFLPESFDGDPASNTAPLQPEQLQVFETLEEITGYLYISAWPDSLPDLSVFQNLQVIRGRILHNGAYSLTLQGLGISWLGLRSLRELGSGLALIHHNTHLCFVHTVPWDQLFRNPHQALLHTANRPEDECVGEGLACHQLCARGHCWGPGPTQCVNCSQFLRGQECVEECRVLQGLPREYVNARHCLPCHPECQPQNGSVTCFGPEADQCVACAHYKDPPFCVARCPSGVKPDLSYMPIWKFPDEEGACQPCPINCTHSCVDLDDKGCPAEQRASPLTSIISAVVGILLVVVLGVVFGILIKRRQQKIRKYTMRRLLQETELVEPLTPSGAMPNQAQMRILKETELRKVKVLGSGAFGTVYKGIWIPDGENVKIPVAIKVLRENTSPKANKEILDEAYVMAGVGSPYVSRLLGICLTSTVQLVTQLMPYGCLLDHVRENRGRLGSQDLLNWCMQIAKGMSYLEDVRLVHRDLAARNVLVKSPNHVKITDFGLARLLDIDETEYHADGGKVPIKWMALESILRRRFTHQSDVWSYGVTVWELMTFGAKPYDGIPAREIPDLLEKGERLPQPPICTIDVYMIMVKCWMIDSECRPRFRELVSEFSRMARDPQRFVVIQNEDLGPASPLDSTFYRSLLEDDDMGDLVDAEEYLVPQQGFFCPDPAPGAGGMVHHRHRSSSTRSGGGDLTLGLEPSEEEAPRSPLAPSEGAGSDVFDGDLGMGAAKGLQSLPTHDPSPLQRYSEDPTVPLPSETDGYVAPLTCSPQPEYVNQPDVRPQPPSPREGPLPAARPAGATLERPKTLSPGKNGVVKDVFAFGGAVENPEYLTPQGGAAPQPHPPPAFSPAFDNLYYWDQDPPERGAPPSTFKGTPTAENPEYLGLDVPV
Assay [3] can be described thus: SK-BR-3 cell growth inhibitors, pilot screen, 24 h, human (AID 572;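 active = viability at or below 10% of carrier control in both of two separate runs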;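 note: compound exposure lasted between 18 and 24 h rather than exactly 24 h; 100% = carrier-treated control wells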). The conditions noted are these: SK-BR-3 viability, CellTiter-Glo luminescence, at 10 µM, stronger effect = lower value.
Assay [4] is described as follows: HUVEC growth inhibition – cell-based, human, primary screen (AID 575).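 Note: 100% = median of untreated cell wells with 0.1% DMSO on each plate.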 The conditions noted are these: HUVEC proliferation, CellTiter-Glo luminescence, 72 h; at 10 µM; stronger effect = lower value. The procedure, abridged: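 material = primary HUVEC, no more than 12 passages | input = 1250 cells per well | controls = vehicle and MePR control wells | measured by = CTG luminescence | times = 72 h compound incubation | format = collagen-coated 384-well format | read-out = % viability vs DMSO wells | doses = single 10 µM dose, 0.1% DMSO, from 5x medium stock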

Assay [5] in a line: growth inhibitors of H69AR lung tumor, primary screen, human, duplicate replicates (AID 580;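 active = viability at or under a set limit in both replicates, limit being median viability minus 3 SD, cut at about 48% in these data, passing the limit was not always enough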;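 note: 100% = mean luminescence of untreated wells and 0% = no signal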). The note with it: H69AR lung tumor cells viability, ATP luminescence, 72 h; at 10 µM; stronger effect = lower value.
Assay [6] can be described thus: reversal of MRP1-mediated doxorubicin resistance, pilot screen, H69AR cells, doxorubicin co-treatment (AID 601;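 active = viability loss from added drug above about 55%, and viability with drug at most 40%, in both replicates, limit read from the data, passing the limit was not always enough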). The note with it: CellTiter-Glo, 72 h, at 10 µM; for differential viability (reversal): stronger effect = higher value.
Assay [7] in a line: 384-well plate pilot, post-Golgi transport modulator project, inhibition of yeast transport mutant growth (AID 636; in the data active = inhibition above about 31%). The conditions noted are these: absorbance 615 nm, about 18 h, stronger effect = higher value.
Assay [8] can be described thus: growth suppression of yeast trafficking mutant, preliminary HTS, modulators of trafficking downstream of Golgi apparatus project, 1536-format plate, OD 615 nm (AID 637; in the data active = inhibition above about 30%). The conditions noted are these: yeast transport mutant growth, absorbance 615 nm, 18 h; stronger effect = higher value.
[9] abbreviates: H69AR cells + 2 uM doxorubicin, measured here: viability with 2 uM doxorubicin, stronger effect = lower value.
[10] abbreviates: H69AR cells, compound alone cytotoxicity.

Consider `CCn1c(=S)ccc2ccc(OC)cc21`, for which the viability is 88.5% in assay [1]; 88.5% (inactive) in assay [3]; 98.7% (inactive) in assay [4]; 101% (inactive) in assay [5]; 87.6% in assay [6] (setting [9]); 101% in assay [6] (setting [10]). Moreover, the Her2 level in assay [2] was 114% (inactive). In addition, in assay [6] (H69AR cells + 2 uM doxorubicin), the differential viability (reversal) was 13.2% (inactive). Besides, the inhibition in assay [7] is -5.14% (inactive); in assay [8] it was -7.46% (inactive).
In the case of `COc1cc(NC(=O)C(C)Oc2ccccc2)c(C(=O)O)cc1OC` (stereo not given), the viability was 116% in assay [1]; 116% (inactive) in assay [3]; 96.4% (inactive) in assay [4]; 92.8% (inactive) in assay [5]; 81.1% in assay [6] (setting [9]); 92.8% in assay [6] (setting [10]). Further, the Her2 level in assay [2] is 90% (inactive). For the same compound, in assay [6] (H69AR cells + 2 uM doxorubicin), the differential viability (reversal) was 11.7% (inactive). The inhibition in assay [7] is -7.07% (inactive); in assay [8], 2.13% (inactive).
Regarding `CCS(=O)(=O)N1CCCC(C(=O)NCc2ccccc2Cl)C1` (stereo not given), the viability in assay [1] is 90%; in assay [3], 90% (inactive); in assay [4] it was 99.1% (inactive); in assay [5], 94.7% (inactive); in assay [6] (setting [9]), 88.9%; in assay [6] (setting [10]), 94.7%. For the same compound, the Her2 level in assay [2] was 110% (inactive). In assay [6] (H69AR cells + 2 uM doxorubicin), the differential viability (reversal) was 5.79% (inactive). Besides, the inhibition in assay [7] was -7.6% (inactive); in assay [8], -3.61% (inactive).
For the compound `COCCNC(=O)C(c1ccc(C)o1)N(Cc1ccc(OC)cc1)C(=O)Cn1nnc2ccccc21` (stereo not given), the viability in assay [1] was 102%; in assay [3], 102% (inactive); in assay [4], 102% (inactive); in assay [5], 97.8% (inactive); in assay [6] (setting [9]), 104%; in assay [6] (setting [10]) it was 97.8%. Also, in assay [2], the Her2 level is 98% (inactive). For the same compound, the differential viability (reversal) in assay [6] (H69AR cells + 2 uM doxorubicin) was -6.28% (inactive). Besides, the inhibition was -0.53% (inactive) in assay [7] and -0.82% (inactive) in assay [8].
Take `Cc1ccc(OC(=O)CCc2c(C)nc3ncnn3c2C)cc1`: the viability in assay [1] was 102%; in assay [3], 102% (inactive); in assay [4] it was 95.9% (inactive); in assay [5], 87.1% (inactive); in assay [6] (setting [9]) it was 81.7%; in assay [6] (setting [10]) it was 87.1%. For the same compound, in assay [2], the Her2 level is 96.5% (inactive). In assay [6] (H69AR cells + 2 uM doxorubicin), the differential viability (reversal) is 5.46% (inactive). The inhibition in assay [7] is 3.29% (inactive); in assay [8], -9.09% (inactive).
Regarding `O=C(CSc1nnc(-c2ccccc2Cl)n1Cc1ccco1)Nc1ccc2c(c1)OCCO2`, the viability in assay [1] was 83.5%; in assay [3] it was 83.5% (inactive); in assay [4], 93.9% (inactive); in assay [5], 77.7% (inactive); in assay [6] (setting [9]), 90.5%; in assay [6] (setting [10]), 77.7%. Moreover, the Her2 level in assay [2] was 80% (inactive). In assay [6] (H69AR cells + 2 uM doxorubicin), the differential viability (reversal) was -12.8% (inactive). Also, the inhibition in assay [7] was -3.07% (inactive); in assay [8] it was -4.75% (inactive).
As to `NC(=O)C1CCN(CC(=O)N2c3ccccc3CCc3ccccc32)CC1`, the viability in assay [1] is 117%; in assay [3], 117% (inactive); in assay [4] it was 103% (inactive); in assay [5], 93.9% (inactive); in assay [6] (setting [9]), 92.3%; in assay [6] (setting [10]), 93.9%. In addition, the Her2 level in assay [2] is 114% (inactive). In addition, in assay [6] (H69AR cells + 2 uM doxorubicin), the differential viability (reversal) is 1.55% (inactive). Also, the inhibition in assay [7] is -5.53% (inactive); in assay [8], 5.25% (inactive).
In the case of `Cc1cc(C)nc(NC(=O)c2ccc(OC(C)C)cc2)n1`, the viability is 102% in assay [1]; 102% (inactive) in assay [3]; 95.8% (inactive) in assay [4]; 104% (inactive) in assay [5]; 90.2% in assay [6] (setting [9]); 104% in assay [6] (setting [10]). In addition, the Her2 level in assay [2] is 90% (inactive). Moreover, the differential viability (reversal) in assay [6] (H69AR cells + 2 uM doxorubicin) is 14.3% (inactive). Further, the inhibition in assay [7] was -6.03% (inactive); in assay [8], -4.13% (inactive).
As to `Nc1nnc(-c2cn(-c3ccccc3)nc2-c2ccccc2)o1`, the viability in assay [1] was 73%; in assay [3], 73% (inactive); in assay [4], 77.3% (inactive); in assay [5] it was 91.2% (inactive); in assay [6] (setting [9]), 80.5%; in assay [6] (setting [10]), 91.2%. In addition, in assay [2], the Her2 level was 131% (inactive). Moreover, in assay [6] (H69AR cells + 2 uM doxorubicin), the differential viability (reversal) was 10.7% (inactive). Also, the inhibition in assay [7] is 2.47% (inactive); in assay [8], -15.5% (inactive).
For `COCC(C)NC(=O)NC(=O)c1ccc(Cl)cc1` (stereo not given), the viability is 99.5% in assay [1]; 99.5% (inactive) in assay [3]; 94.6% (inactive) in assay [4]; 98.7% (inactive) in assay [5]; 88.3% in assay [6] (setting [9]); 98.7% in assay [6] (setting [10]). Besides, the Her2 level in assay [2] is 93% (inactive). In addition, the differential viability (reversal) in assay [6] (H69AR cells + 2 uM doxorubicin) was 10.4% (inactive). The inhibition was -6.13% (inactive) in assay [7] and 4.76% (inactive) in assay [8].
Regarding `N#CCc1c(C#N)c(N)nc(N2CCN(S(=O)(=O)c3ccccc3)CC2)c1C#N`, the viability in assay [1] was 74%; in assay [3], 74% (inactive); in assay [4], 59% (inactive); in assay [5], 77.6% (inactive); in assay [6] (setting [9]), 91.2%; in assay [6] (setting [10]), 77.6%. Also, the Her2 level in assay [2] is 75.5% (inactive). In addition, the differential viability (reversal) in assay [6] (H69AR cells + 2 uM doxorubicin) is -13.6% (inactive). For the same compound, the inhibition in assay [7] is -4.46% (inactive); in assay [8], 0.16% (inactive).
Take `COCCCN1C(=O)C(O)=C(C(=O)c2ccco2)C1c1ccc(Br)cc1` (stereo not given): the viability is 102% in assay [1]; 102% (inactive) in assay [3]; 99.5% (inactive) in assay [4]; 97.6% (inactive) in assay [5]; 87.4% in assay [6] (setting [9]); 97.6% in assay [6] (setting [10]). Besides, the Her2 level in assay [2] was 89.5% (inactive). The differential viability (reversal) in assay [6] (H69AR cells + 2 uM doxorubicin) was 10.2% (inactive). In addition, the results for the inhibition in assay [7] and in assay [8] were -6.13% (inactive) and 0.81% (inactive), respectively.
In the case of `O=C(NCc1cccnc1)c1ccccn1`, the viability was 102% in assay [1]; 102% (inactive) in assay [3]; 103% (inactive) in assay [4]; 110% (inactive) in assay [5]; 93.9% in assay [6] (setting [9]); 110% in assay [6] (setting [10]). The Her2 level in assay [2] is 108% (inactive). The differential viability (reversal) in assay [6] (H69AR cells + 2 uM doxorubicin) is 16.2% (inactive). Besides, the results for the inhibition in assay [7] and in assay [8] were -4.8% (inactive) and -3.65% (inactive), respectively.
As for `O=C(NC1CCS(=O)(=O)C1)c1c(NC(=O)C2COc3ccccc3O2)sc2c1CCCC2` (stereo not given), the viability in assay [1] is 67%; in assay [3], 67% (inactive); in assay [4], 45.3% (inactive); in assay [5], 38.3% (active); in assay [6] (setting [9]), 36%; in assay [6] (setting [10]), 38.3%. In addition, the Her2 level in assay [2] was 69.5% (inactive). In addition, in assay [6] (H69AR cells + 2 uM doxorubicin), the differential viability (reversal) is 2.25% (inactive). Also, the values for the inhibition in assay [7] and in assay [8] were -4.67% (inactive) and -1.61% (inactive), respectively.
`Clc1ccc(OCc2nc(-c3ccccn3)no2)c(Br)c1`: the viability in assay [1] was 82.5%; in assay [3] it was 82.5% (inactive); in assay [4], 55.6% (inactive); in assay [5], 102% (inactive); in assay [6] (setting [9]) it was 98.4%; in assay [6] (setting [10]), 102%. For the same compound, the Her2 level in assay [2] was 92.5% (inactive). Moreover, in assay [6] (H69AR cells + 2 uM doxorubicin), the differential viability (reversal) is 3.96% (inactive). Also, the results for the inhibition in assay [7] and in assay [8] were -0.26% (inactive) and -8.67% (inactive), respectively.
Turning to `C=CCSc1ncccc1C(=O)O`, the viability in assay [1] was 89.5%; in assay [3] it was 89.5% (inactive); in assay [4] it was 98.4% (inactive); in assay [5], 97.1% (inactive); in assay [6] (setting [9]), 88.3%; in assay [6] (setting [10]), 97.1%. Further, in assay [2], the Her2 level was 104% (inactive). Besides, the differential viability (reversal) in assay [6] (H69AR cells + 2 uM doxorubicin) was 8.72% (inactive). Besides, the results for the inhibition in assay [7] and in assay [8] were -1.32% (inactive) and -7.42% (inactive), respectively.
